Measurements: ChEMBL document CHEMBL1139341 (J Med Chem, 2009)
Calls of active or inactive are those of the source. The rule behind the calls is not given here. Starred links: 1 amine or outer side, 2 acyl side, 3 side chain; linkers in the order of their positions; H or OH if unused. Positions of bridges follow the written chain, without caps; N, C: chain ends. Non-standard residues stand in square brackets, D forms with d. Residues, ends and D or L forms follow the SMILES beside them. Phe(Nα-(CH2)3CO) = O=C([C@H](Cc1ccccc1)N(CCCC(=O)[*:3])[*:1])[*:2]; N(2-aminoethyl)Phe = O=C([C@H](Cc1ccccc1)N(CCN[*:3])[*:1])[*:2]

Key:
[1] = target: Somatostatin receptor type 1 (Homo sapiens, UniProt P30872); assay: Displacement of [125I]-[Leu8, DTrp22, Tyr25]-somatostatin-28 from human recombinant sst1 receptor expressed in chinese hamster CCL39 cells; assay type: cell-based
Sequence of Somatostatin receptor type 1 (P30872 whole entry): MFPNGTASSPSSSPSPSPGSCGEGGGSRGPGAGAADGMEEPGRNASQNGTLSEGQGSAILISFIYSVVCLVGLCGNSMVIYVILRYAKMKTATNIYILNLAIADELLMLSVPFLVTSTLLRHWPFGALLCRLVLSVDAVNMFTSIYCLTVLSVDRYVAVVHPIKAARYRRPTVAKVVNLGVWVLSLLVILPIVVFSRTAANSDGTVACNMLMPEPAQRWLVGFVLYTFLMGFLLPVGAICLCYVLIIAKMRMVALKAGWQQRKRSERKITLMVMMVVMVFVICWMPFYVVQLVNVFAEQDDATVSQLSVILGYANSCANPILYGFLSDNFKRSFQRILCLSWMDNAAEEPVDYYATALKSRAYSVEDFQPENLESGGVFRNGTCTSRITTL
Procedure, shortened: (§1)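 Competitive displacement on membrane pellet sections from cells expressing each human sst subtype. The radioligand was [¹²⁵I]-[Leu⁸,D-Trp²²,Tyr²⁵]-somatostatin-28 at 15000 cpm/100 µL. Unlabeled compounds were tested from 0.1 to 1,000 nmol/L, with somatostatin-28 run in parallel over the same range. IC₅₀ was calculated from displacement.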

[2] = target: Somatostatin receptor type 2 (Homo sapiens, UniProt P30874); assay: Displacement of [125I]-[Leu8, DTrp22, Tyr25]-somatostatin-28 from human recombinant sst2 receptor expressed in chinese hamster CCL39 cells; assay type: cell-based; procedure, shortened: as §1
Sequence of Somatostatin receptor type 2 (P30874 whole entry): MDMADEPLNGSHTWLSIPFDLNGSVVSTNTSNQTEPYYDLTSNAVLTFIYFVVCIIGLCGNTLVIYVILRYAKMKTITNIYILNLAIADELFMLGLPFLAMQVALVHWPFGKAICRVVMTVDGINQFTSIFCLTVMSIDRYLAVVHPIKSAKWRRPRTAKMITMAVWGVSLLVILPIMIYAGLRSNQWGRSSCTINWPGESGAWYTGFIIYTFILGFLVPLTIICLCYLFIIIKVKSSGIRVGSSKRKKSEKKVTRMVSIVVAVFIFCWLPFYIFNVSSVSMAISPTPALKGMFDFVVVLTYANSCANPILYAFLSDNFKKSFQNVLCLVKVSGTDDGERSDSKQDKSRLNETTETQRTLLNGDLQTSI

[3] = target: T1, Somatostatin receptor type 5 (Homo sapiens, UniProt P35346); assay: Displacement of [125I]-[Leu8, DTrp22, Tyr25]-somatostatin-28 from human recombinant sst5 receptor expressed in chinese hamster CCL39 cells; assay type: cell-based; procedure, shortened: as §1
T1 sequence (P35346 whole entry): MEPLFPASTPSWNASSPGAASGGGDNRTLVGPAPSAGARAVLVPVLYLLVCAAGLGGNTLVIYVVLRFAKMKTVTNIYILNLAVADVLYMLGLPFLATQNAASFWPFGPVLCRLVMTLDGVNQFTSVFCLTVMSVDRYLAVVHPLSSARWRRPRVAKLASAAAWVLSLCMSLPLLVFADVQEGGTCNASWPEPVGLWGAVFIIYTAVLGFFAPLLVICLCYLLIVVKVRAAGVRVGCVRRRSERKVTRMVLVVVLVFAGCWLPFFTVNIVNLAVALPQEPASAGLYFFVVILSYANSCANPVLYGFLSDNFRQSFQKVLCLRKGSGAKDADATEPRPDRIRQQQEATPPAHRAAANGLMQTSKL

[4] = target: Somatostatin receptor type 4 (Homo sapiens, UniProt P31391); assay: Displacement of [125I]-[Leu8, DTrp22, Tyr25]-somatostatin-28 from human recombinant sst4 receptor expressed in chinese hamster CCL39 cells; assay type: cell-based; procedure, shortened: as §1
Sequence of Somatostatin receptor type 4 (P31391 whole entry): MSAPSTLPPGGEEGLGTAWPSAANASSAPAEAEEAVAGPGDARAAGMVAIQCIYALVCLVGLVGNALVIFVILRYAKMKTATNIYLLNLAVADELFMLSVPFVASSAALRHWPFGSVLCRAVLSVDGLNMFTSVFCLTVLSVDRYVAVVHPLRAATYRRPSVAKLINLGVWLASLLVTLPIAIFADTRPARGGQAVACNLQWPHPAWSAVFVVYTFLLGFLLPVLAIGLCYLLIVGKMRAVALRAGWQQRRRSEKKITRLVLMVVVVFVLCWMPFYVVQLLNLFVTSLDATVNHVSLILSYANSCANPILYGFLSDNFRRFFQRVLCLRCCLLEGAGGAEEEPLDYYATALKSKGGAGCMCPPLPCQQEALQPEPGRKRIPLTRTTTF

[5] = target: Somatostatin receptor type 3 (Homo sapiens, UniProt P32745); assay: Displacement of [125I]-[Leu8, DTrp22, Tyr25]-somatostatin-28 from human recombinant sst3 receptor expressed in chinese hamster CCL39 cells; assay type: cell-based; procedure, shortened: as §1
Sequence of Somatostatin receptor type 3 (P32745 whole entry): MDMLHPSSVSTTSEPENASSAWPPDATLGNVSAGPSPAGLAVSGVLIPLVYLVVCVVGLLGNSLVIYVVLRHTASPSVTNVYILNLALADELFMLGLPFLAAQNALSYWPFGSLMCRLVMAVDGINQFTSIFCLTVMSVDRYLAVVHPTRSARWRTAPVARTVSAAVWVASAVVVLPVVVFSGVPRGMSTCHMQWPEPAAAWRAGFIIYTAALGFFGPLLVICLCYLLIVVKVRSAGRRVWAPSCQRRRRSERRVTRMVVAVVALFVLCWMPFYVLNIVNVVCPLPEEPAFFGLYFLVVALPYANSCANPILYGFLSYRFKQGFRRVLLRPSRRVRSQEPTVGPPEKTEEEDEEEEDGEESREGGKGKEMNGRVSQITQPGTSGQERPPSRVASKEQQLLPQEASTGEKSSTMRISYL

[6] = target: T1, Somatostatin receptor type 5; assay: Agonist activity at human recombinant sst5 receptor expressed in chinese hamster CCL39 cells assessed stimulation of [35S]GTP-gamma-S-binding; assay type: functional, cell-based
Procedure, shortened: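 CCL-sst₅ cells grown in DMEM/Ham's F-12 (1:1) with 10% FBS, penicillin/streptomycin and 400 µg/mL G418 at 37 °C, 5% CO₂. Binding was run on 20 µm cryostat sections of membrane pellets. Sections were preincubated 10 min at room temperature in Tris-HCl buffer (pH 8.2) with BSA, bacitracin and MgCl₂. They then went 30 min in the same buffer plus 50 µM GDP.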

Homo sapiens = organism: Homo sapiens; assay: Selectivity for human recombinant sst5 receptor over human recombinant sst4 receptor

IC50 [1] [nM]	IC50 [2] [nM]	IC50 [3] [nM]	IC50 [4] [nM]	IC50 [5] [nM]	Activity [6]	fold change (FC) (Homo sapiens)	Compound
379	2.1	2.9	35	9.1			NCCCC[C@@H](C(=O)NCc1ccccc1)N1Cc2[nH]c3ccccc3c2C[C@@H](NC(=O)N2CCC3(CCc4ccccc43)CC2)C1=O
> 1000	> 1000	25	56	910			NCCCC[C@H](C(=O)NCc1ccccc1)N1Cc2[nH]c3ccccc3c2C[C@@H](NC(=O)Cc2ccccc2)C1=O
105	> 1000	0.56	7	515	Active	10	CC(=O)N[C@@H]1Cc2c([nH]c3ccccc23)CN([C@@H](CCCCN)C(=O)NCCc2ccccc2)C1=O
387	215	3.5	17	105			NCCCC[C@@H](C(=O)NCc1cccc2ccccc12)N1Cc2[nH]c3ccccc3c2C[C@@H](NC(=O)Cc2ccccc2)C1=O
		0.4					C[C@H](N)COC(=O)[C@@H](CCCCN)NC(=O)Cc1c(-c2ccc3ccccc3c2)[nH]c2c1ccc1ccccc12
253	292	5	7	> 1000			CC(=O)N[C@@H]1Cc2c([nH]c3ccccc23)CN([C@@H](CCCCN)C(=O)NCc2ccccc2)C1=O
962	290	13	2.4	400			COC(=O)[C@H](CCCCN)N1Cc2[nH]c3ccccc3c2C[C@@H](NC(=O)Cc2ccccc2)C1=O
						24	CC(C)[C@@H]1NC(=O)[C@H](CCCCN)NC(=O)[C@H](Cc2c[nH]c3ccccc23)NC(=O)[C@H](Cc2ccc(O)cc2)NC(=O)[C@H](Cc2ccccc2)NCCNC(=O)CCCN([C@@H](Cc2ccccc2)C(=O)N[C@H](C(N)=O)[C@@H](C)O)C1=O (H-[N(2-aminoethyl)Phe]YWKV[Phe(Nα-(CH2)3CO)]T-NH2; lactam 1-6)
247	242	8.8	14	> 500			NCCCC[C@@H](C(=O)NCc1ccccc1)N1Cc2[nH]c3ccccc3c2C[C@@H](NC(=O)C(c2ccccc2)c2ccccc2)C1=O
		12				24	C[C@@H](O)[C@@H](CO)NC(=O)[C@@H]1C/C=C/C[C@H](NC(=O)[C@H](N)Cc2ccccc2)C(=O)N[C@@H](Cc2ccccc2)C(=O)N[C@H](Cc2c[nH]c3ccccc23)C(=O)N[C@@H](CCCCN)C(=O)N[C@@H](Cc2ccc(OCc3ccccc3)cc2)C(=O)N1
837	327	8	2.1	316			CS(=O)(=O)N1CC2(CCN(C(=O)N[C@@H]3Cc4c([nH]c5ccccc45)CN([C@@H](CCCCN)C(=O)NCc4ccccc4)C3=O)CC2)c2ccccc21
38	22	3.7	2.3	162			NCCCC[C@@H](C(=O)NCc1ccccc1)N1Cc2[nH]c3ccccc3c2C[C@@H](NC(=O)c2ccc(Cl)cc2)C1=O
76	0.73	0.86	4.4	3.9			NCCCC[C@@H](C(=O)NCc1ccccc1)N1Cc2[nH]c3ccccc3c2C[C@@H](NC(=O)N2CCC(n3c(=O)[nH]c4ccccc43)CC2)C1=O
54	10	3.4	8.1	153			NCCCC[C@@H](C(=O)NCc1ccccc1)N1Cc2[nH]c3ccccc3c2C[C@@H](NC(=O)CCc2ccccc2)C1=O
89	2.1	1.4	6.9	119			NCCCC[C@@H](C(=O)NCc1ccccc1)N1Cc2[nH]c3ccccc3c2C[C@@H](NC(=O)C2CCN(C(=O)c3ccccc3)CC2)C1=O
27	103	1.8	1.3	182			NCCCC[C@@H](C(=O)NCc1ccccc1)N1Cc2[nH]c3ccccc3c2C[C@@H](NC(=O)c2ccccc2)C1=O
> 1000	12	16	161	54			NCCCC[C@@H](C(=O)NCc1ccccc1)N1Cc2[nH]c3ccccc3c2C[C@@H](NC(=O)c2ccc(-c3ccccc3)cc2)C1=O
		0.3				200	NCc1cccc(C[C@@H]2O[C@@H](CC(=O)NCc3ccccc3F)C(=O)N(Cc3ccc(-c4ccccc4)cc3)c3ccccc32)c1
630	770	50	14	403			C[C@@H](NC(=O)[C@H](CCCCN)N1Cc2[nH]c3ccccc3c2C[C@@H](NC(=O)Cc2ccccc2)C1=O)c1ccccc1
183	452	3.2	1	300			C[C@H](NC(=O)[C@H](CCCCN)N1Cc2[nH]c3ccccc3c2C[C@@H](NC(=O)Cc2ccccc2)C1=O)c1ccccc1
75	183	0.6	2.4	50	Active		NCCCC[C@@H](C(=O)NCCc1ccccc1)N1Cc2[nH]c3ccccc3c2C[C@@H](NC(=O)Cc2ccccc2)C1=O
372	4.2	3.5	59	260			NCCCC[C@@H](C(=O)NCc1ccccc1)N1Cc2[nH]c3ccccc3c2C[C@@H](NC(=O)N2CCN(S(=O)(=O)c3ccccc3)CC2)C1=O
